Measured values from PMC6398604 (Journal of medicinal chemistry, 2018).
Blank lines part the entries; values can stand above or below the compound they belong to.

Key:
[1] = cited from earlier work
[2] = cited from earlier work; remark: listed apart in the source
[3] = Rat biomarker assay: inhibitor concentrations in plasma, brain and CSF; type: in vivo; conditions: for concentration at 4 h: male, Sprague Dawley, CSF, oral, 10 mg/kg, Free CSF, 4 hours after 10mg/kg oral dose, corrected for non-specific binding to CSF
[4] = Non-specific binding to CSF by equilibrium dialysis; type: in vitro ADME; conditions: pooled rat CSF, 2 μM testing concentration
[5] = target: P-glycoprotein (Homo sapiens, UniProt P08183); experiment: P-gp efflux ratio in P-glycoprotein expressing MDCK cells; type: in vitro ADME
[6] = system: rat hepatocytes; experiment: Hepatocyte stability; type: in vitro ADME
[7] = Rat pharmacokinetics; type: in vivo; conditions: for clearance: rat, plasma, iv, 1 mg/kg; for rat PK profile (in words): rat PK studies
[8] = target: T1, Human MB-COMT (Homo sapiens, UniProt P21964); experiment: MTase Glo Methyltransferase assay, MB-COMT; type: biochemical
T1 sequence (P21964 1-271): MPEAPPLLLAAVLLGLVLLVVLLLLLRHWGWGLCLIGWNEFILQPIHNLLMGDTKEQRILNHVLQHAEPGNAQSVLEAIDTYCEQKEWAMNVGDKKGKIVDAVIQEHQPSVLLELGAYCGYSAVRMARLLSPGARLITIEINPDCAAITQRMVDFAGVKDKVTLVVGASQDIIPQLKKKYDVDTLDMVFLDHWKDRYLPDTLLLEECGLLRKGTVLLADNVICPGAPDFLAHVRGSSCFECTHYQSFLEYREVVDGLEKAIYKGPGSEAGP

[9] = Mouse Blood-Brain Barrier; type: in vivo; conditions: 10 mg/kg ip, mice
Outline: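 Male C57BL/6J mice (8 weeks) were habituated and handled before dosing. Test compound was suspended in 0.1% Tween80, 0.1% silicone antifoam and 1% methylcellulose in water, then given once ip at 10 mg/kg (10 mL/kg). At 5, 15 or 60 min, mice under isoflurane gave cardiac blood (Li-heparin) and were PBS-perfused. Plasma was spun 2000 rpm, 4°C, 15 min. Brain was homogenised in 4x (w/v) PBS pH 7.4 for total levels.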

[10] = system: dopamine metabolites HVA and DOPAC in rat CSF (COMT); experiment: Rat biomarker assay: HVA and DOPAC in CSF; type: in vivo; conditions: 4 hours after 10 mpk oral
[11] = target: MRP2 (Homo sapiens, UniProt Q92887); experiment: Transporter susceptibility and inhibitory activity, MRP2; type: in vitro ADME; conditions: data not shown
[12] = target: P-gp (Homo sapiens, UniProt P08183); experiment: Transporter susceptibility and inhibitory activity, P-gp; type: in vitro ADME; conditions: data not shown
[13] = target: T2, BCRP (Homo sapiens, UniProt Q9UNQ0); experiment: Transporter susceptibility and inhibitory activity, BCRP; type: in vitro ADME; conditions: data not shown
T2 sequence (Q9UNQ0 1-655): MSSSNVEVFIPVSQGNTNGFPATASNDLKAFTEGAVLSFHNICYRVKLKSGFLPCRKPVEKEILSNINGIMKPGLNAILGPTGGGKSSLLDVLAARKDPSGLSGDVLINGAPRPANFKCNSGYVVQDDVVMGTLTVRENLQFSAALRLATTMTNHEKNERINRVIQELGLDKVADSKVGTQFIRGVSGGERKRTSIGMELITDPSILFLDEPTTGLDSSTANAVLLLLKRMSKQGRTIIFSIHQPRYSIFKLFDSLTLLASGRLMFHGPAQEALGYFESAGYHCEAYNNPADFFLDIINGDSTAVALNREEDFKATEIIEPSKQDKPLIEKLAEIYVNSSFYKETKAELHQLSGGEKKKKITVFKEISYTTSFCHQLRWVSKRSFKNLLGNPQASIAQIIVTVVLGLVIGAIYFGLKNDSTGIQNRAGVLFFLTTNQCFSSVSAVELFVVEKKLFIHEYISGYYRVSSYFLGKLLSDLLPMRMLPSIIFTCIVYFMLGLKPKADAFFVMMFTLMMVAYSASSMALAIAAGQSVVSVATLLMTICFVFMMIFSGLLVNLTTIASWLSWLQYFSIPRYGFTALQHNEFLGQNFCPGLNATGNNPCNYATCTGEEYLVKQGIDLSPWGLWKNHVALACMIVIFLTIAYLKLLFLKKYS

Sequence of P-glycoprotein (P08183 whole entry): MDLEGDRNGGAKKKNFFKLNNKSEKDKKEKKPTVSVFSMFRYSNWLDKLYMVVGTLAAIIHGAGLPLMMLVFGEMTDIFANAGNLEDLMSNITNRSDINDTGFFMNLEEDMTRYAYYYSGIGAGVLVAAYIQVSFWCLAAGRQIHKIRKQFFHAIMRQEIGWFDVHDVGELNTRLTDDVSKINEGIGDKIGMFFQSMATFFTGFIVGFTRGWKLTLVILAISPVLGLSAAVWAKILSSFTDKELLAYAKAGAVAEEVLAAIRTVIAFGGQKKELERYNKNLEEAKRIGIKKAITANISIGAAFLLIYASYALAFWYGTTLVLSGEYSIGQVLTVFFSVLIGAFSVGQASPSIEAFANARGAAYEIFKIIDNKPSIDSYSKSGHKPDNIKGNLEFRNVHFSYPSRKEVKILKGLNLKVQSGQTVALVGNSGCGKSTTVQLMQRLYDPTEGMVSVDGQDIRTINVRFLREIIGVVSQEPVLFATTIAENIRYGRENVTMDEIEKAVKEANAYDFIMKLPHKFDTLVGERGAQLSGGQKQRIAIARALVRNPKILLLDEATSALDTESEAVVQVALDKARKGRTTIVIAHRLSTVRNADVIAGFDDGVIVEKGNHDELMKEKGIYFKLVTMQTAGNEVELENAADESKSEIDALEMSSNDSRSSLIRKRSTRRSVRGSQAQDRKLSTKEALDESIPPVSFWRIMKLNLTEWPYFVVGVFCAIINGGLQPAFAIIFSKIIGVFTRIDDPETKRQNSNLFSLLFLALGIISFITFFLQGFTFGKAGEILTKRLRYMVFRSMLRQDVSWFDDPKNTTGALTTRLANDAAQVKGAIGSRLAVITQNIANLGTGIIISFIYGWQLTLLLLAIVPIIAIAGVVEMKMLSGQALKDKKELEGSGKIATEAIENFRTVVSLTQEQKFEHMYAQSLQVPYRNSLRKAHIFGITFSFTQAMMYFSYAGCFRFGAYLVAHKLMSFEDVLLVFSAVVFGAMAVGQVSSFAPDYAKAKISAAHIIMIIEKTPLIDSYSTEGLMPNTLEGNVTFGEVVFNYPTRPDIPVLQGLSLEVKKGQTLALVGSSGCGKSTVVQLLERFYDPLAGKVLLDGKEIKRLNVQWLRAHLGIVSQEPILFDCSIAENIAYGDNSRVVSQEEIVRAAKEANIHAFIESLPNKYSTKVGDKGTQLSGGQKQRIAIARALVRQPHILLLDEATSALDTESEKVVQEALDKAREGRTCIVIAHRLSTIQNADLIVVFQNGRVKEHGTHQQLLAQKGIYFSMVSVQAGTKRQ
Sequence of P-gp (P08183 whole entry): as above
Sequence of MRP2 (Q92887 whole entry, species assumed): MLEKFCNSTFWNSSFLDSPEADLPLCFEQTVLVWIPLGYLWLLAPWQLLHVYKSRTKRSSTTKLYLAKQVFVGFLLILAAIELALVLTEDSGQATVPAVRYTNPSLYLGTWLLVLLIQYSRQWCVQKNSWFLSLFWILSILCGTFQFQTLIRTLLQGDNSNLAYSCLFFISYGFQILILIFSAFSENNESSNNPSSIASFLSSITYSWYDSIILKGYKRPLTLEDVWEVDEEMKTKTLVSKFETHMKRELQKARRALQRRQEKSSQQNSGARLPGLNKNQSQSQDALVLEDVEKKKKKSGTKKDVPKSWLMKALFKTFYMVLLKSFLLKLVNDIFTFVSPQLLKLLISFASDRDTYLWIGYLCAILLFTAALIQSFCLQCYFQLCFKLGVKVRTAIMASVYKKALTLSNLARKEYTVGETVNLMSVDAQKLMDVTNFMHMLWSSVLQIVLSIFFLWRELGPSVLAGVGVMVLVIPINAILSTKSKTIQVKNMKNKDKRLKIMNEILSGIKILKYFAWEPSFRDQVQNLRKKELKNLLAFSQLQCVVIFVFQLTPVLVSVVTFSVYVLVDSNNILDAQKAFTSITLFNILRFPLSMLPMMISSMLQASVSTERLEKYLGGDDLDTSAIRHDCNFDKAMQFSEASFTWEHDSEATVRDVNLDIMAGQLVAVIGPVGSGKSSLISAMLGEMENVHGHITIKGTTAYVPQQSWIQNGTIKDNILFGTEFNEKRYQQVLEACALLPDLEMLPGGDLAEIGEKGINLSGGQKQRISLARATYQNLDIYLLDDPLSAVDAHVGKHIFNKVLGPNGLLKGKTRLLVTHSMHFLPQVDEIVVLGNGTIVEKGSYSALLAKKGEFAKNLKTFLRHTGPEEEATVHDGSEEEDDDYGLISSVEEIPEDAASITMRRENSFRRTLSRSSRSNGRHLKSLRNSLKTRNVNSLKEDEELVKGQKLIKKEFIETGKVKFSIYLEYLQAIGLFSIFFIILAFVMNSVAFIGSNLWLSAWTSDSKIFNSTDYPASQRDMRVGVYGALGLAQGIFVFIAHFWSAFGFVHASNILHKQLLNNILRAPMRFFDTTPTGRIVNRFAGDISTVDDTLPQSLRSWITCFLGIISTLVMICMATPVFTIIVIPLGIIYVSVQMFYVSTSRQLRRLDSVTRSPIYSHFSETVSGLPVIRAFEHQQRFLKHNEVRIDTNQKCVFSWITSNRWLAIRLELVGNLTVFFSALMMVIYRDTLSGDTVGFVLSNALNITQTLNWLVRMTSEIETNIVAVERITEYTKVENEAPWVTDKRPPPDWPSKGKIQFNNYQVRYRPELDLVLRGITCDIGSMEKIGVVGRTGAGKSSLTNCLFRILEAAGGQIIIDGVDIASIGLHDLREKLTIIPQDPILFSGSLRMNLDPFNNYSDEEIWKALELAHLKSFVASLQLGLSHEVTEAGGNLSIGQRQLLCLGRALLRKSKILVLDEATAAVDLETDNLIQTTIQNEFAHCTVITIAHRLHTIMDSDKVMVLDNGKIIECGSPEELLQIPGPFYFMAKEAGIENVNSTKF

Structure (SMILES): Cc1ccc(C(=O)c2cc(O)c(O)c([N+](=O)[O-])c2)cc1 [Compound 1, tolcapone, reference compound]
brain penetration (in words) [1]: low but measurable levels in the brain | hepatic toxicity (in words) [2]: associated with hepatic toxicity | CSF ([3]; 4 hours after 15mpk ip): BLQ | Free Brain ([3]; 4 hours after 15mpk ip): BLQ

Structure (SMILES): CCN(CC)C(=O)/C(C#N)=C/c1cc(O)c(O)c([N+](=O)[O-])c1 [Compound 2, entacapone]
brain penetration (in words) [1]: negligible brain penetration

Structure (SMILES): Oc1cccc2cccnc12 [Compound 4, 8-hydroxyquinoline, reference compound]
MB-COMT inhibition / potency (in words) [8]: abolished MB-COMT inhibition

Structure (SMILES): O=S(=O)(c1ccc(O)c2ncccc12)C1CCCC1 [Compound 11, 5-(Cyclopentylsulfonyl)quinoline-8-ol]
clearance [7]: 26 mL/min/kg

Structure (SMILES): O=S(=O)(c1cc(F)c(O)c2ncccc12)C1CCCC1 [Compound 25, 5-(Cyclopentylsulfonyl)-7-fluoroquinolin-8-ol]
Non-specific binding to CSF (bound) [4]: 51–57% | HVA decrease, significance versus vehicle (in words) [10]: statistically significant difference | Hepatocyte Stability (Rat) [6]: 19 μL/min/10^6 cells | concentration at 4 h [3]: 139 nM | rat PK profile (in words) [7]: good pharmacokinetics | clearance [7]: 0.62 mL/min/kg

Structure (SMILES): O=S(=O)(c1cc(F)c(O)c2ncccc12)N1CCCC1 [Compound 28, 7-Fluoro-5-(pyrrolidin-1-ylsulfonyl)quinolin-8-ol]
Non-specific binding to CSF (bound) [4]: 51–57% | substrate or inhibitor of MRP2 (in words) [11]: not found to be a substrate or an inhibitor | substrate or inhibitor of P-gp (in words) [12]: not found to be a substrate or an inhibitor | HVA decrease, significance versus vehicle (in words) [10]: statistically significant difference | Hepatocyte Stability (Rat) [6]: 21 μL/min/10^6 cells | concentration at 4 h [3]: 77 nM | rat PK profile (in words) [7]: good pharmacokinetics | clearance [7]: 11 mL/min/kg | substrate or inhibitor of BCRP (in words) [13]: not found to be a substrate or an inhibitor

Structure (SMILES): O=S(=O)(c1cc(Cl)c(O)c2ncccc12)C1CCCC1 [Compound 26, 7-Chloro-5-(cyclopentylsulfonyl)quinolin-8-ol]
Hepatocyte Stability (Rat) [6]: 18 μL/min/10^6 cells | rat PK profile (in words) [7]: very low clearance and long half-life

Structure (SMILES): O=S(=O)(c1ccc(O)c2ncccc12)N1CCC(c2ccc(F)cc2)C1 (centres unmarked) [Compound 13, 5-((3-(4-Fluorophenyl)pyrrolidin-1-yl)sulfonyl)quinoline-8-ol]
metabolic stability / clearance in rat hepatocytes (in words) [6]: Poor metabolic stability

Structure (SMILES): COc1ccc(S(=O)(=O)N2CCCC2)c2cccnc12 [Compound 14, 8-Methoxy-5-(pyrrolidin-1-yulsulfonyl)quinoline]
MB-COMT inhibition / potency (in words) [8]: no appreciable inhibition of MB-COMT

Structure (SMILES): Cc1c(Cl)c(C)[n+]([O-])c(Cl)c1-c1noc(-c2cc(O)c(O)c([N+](=O)[O-])c2)n1 [Compound 3, opicapone]
brain penetration (in words) [1]: negligible brain penetration

Structure (SMILES): O=S(=O)(c1ccc(O)c2ncccc12)N1CCCC1Cc1ccccc1 (centres unmarked) [Compound 16, 5-((2-Benzylpyrrolidin-1-yl)sulfonyl)quinoline-8-ol]
Hepatocyte Stability (Rat) [6]: 228 μL/min/10^6 cells | metabolic stability / clearance in rat hepatocytes (in words) [6]: high hepatocyte clearance | overall exposure in mouse (in words) [9]: low overall exposure

Structure (SMILES): O=S(=O)(c1cc(Cl)c(O)c2ncccc12)N1CCCC1 [Compound 29, 7-Chloro-5-(pyrrolidin-1-ylsulfonyl)quinolin-8-ol]
Hepatocyte Stability (Rat) [6]: 14 μL/min/10^6 cells | rat PK profile (in words) [7]: very low clearance and long half-life | clearance [7]: 1 mL/min/kg

Structure (SMILES): O=S(=O)(c1ccc(O)c2ncccc12)N1CCCC1 [Compound 12, 5-(Pyrrolidin-1-ylsulfonyl)quinoline-8-ol]
Hepatocyte Stability (Rat) [6]: 177 μL/min/10^6 cells | metabolic stability / clearance in rat hepatocytes (in words) [6]: Poor metabolic stability

Further lines, with some results ahead:

Non-specific binding to CSF (bound) [4]: 51–57% | P-gp substrate (in words) [5]: not substrates for the transporter | Hepatocyte Stability (Rat) [6]: 15 μL/min/10^6 cells | concentration at 4 h [3]: 59 nM | clearance [7]: 12 mL/min/kg
Structure (SMILES): O=S(=O)(c1ccc(F)cc1)c1cc(F)c(O)c2ncccc12 [Compound 20, 7-Fluoro-5-((4-fluorophenyl)sulfonyl)quinolin-8-ol]

Hepatocyte Stability (Rat) [6]: 4 μL/min/10^6 cells | rat PK profile (in words) [7]: very low clearance and long half-life | clearance [7]: 0.31 mL/min/kg
Structure (SMILES): O=S(=O)(c1ccc(F)cc1)c1cc(Cl)c(O)c2ncccc12 [Compound 19, 7-Chloro-5-((4-fluorophenyl)sulfonyl)quinolin-8-ol]

Hepatocyte Stability (Rat) [6]: 103 μL/min/10^6 cells | metabolic stability / clearance in rat hepatocytes (in words) [6]: no impact on clearance
Structure (SMILES): Cc1cc(S(=O)(=O)N2CCCC2)c2cccnc2c1O [Compound 30, 7-Methyl-5-(pyrrolidin-1-ylsulfonyl)quinolin-8-ol]
MB-COMT inhibition / potency (in words) [8]: tolerated

MB-COMT inhibition / potency (in words) [8]: reduced MB-COMT potency
Structure (SMILES): Cc1ccc(S(=O)(=O)c2cc(Br)c(O)c3ncccc23)cc1 [Compound 23, 7-Bromo-5-tosylquinolin-8-ol]

Hepatocyte Stability (Rat) [6]: 39 μL/min/10^6 cells | metabolic stability / clearance in rat hepatocytes (in words) [6]: high hepatocyte clearance | overall exposure in mouse (in words) [9]: low overall exposure
Structure (SMILES): CCS(=O)(=O)c1ccc(O)c2ncccc12 [Compound 15, 5-(Ethylsulfonyl)quinoline-8-ol]

P-gp substrate (in words) [5]: not substrates for the transporter | Hepatocyte Stability (Rat) [6]: 78 μL/min/10^6 cells | clearance [7]: 25 mL/min/kg
Structure (SMILES): Cc1ccc(S(=O)(=O)c2cc(Cl)c(O)c3ncccc23)cc1 [Compound 22, 7-Chloro-5-tosylquinolin-8-ol]

Hepatocyte Stability (Rat) [6]: 12 μL/min/10^6 cells | clearance [7]: 13 mL/min/kg
Structure (SMILES): O=S(=O)(c1ccc(C(F)(F)F)cc1)c1cc(F)c(O)c2ncccc12 [Compound 18, 7-Fluoro-5-((4-(trifluoromethyl)phenyl)sulfonyl)quinolin-8-ol]

Hepatocyte Stability (Rat) [6]: 46 μL/min/10^6 cells | metabolic stability / clearance in rat hepatocytes (in words) [6]: high hepatocyte clearance
Structure (SMILES): O=S(=O)(c1ccc(C(F)(F)F)cc1)c1ccc(O)c2ncccc12 [Compound 17, 5-((4-(Trifluoromethyl)phenyl)sulfonyl)quinolin-8-ol]

Hepatocyte Stability (Rat) [6]: 36 μL/min/10^6 cells | clearance [7]: 27 mL/min/kg
Structure (SMILES): Cc1ccc(S(=O)(=O)c2cc(F)c(O)c3ncccc23)cc1 [Compound 21, 7-Fluoro-5-tosylquinolin-8-ol]
